From paper PMC3988263 (European journal of pharmacology, 2011)
pKi: −log10 of the molar value.

What was measured:
[1] = system: harmaline-induced tremor in ICR mice; experiment: Tremor measurement in the harmaline model; type: in vivo, mouse; conditions: harmaline 20 mg/kg
Outline: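 Male ICR mice (20–24 g) sat on a motion-sensing platform; 20 min baseline, then harmaline 20 mg/kg, then test compound or saline vehicle 15 min later (time 0); 100 min recording; 5–6 mice/group. Read-out was 10–16 Hz motion power as % of 0–33 Hz power over 20–60 and 60–100 min. Reduction = 100×(1−[(DT−DB)/(mean VT−mean VB)]) versus vehicle group; repeated-measures ANOVA.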

[2] = system: pentylenetetrazol model; conditions: ref Handforth et al., 2010; cited from earlier work
[3] = system: mice (sedation/motor function); experiment: Horizontal wire test of behavioral toxicity; type: in vivo, mouse
[4] = system: mice (retention time on inverted wire grid); experiment: Inverted grid test of behavioral toxicity; type: in vivo, mouse
[5] = system: mice (sedation or ataxia); experiment: Gross observation in open fields; type: in vivo, mouse; conditions: doses below 200 mg/kg
[6] = system: GABAA receptor α1-null mice (tremor); experiment: Tremor measurement in the GABAA receptor α1-null model; type: in vivo, mouse; conditions: for tremor reduction compared to baseline: 20 mg/kg i.p., 30 min after drug, tail suspension
[7] = system: CYP3A (mouse liver microsomes)
[8] = system: human CYP2D6; conditions: ref Bui et al., 2008; cited from earlier work
[9] = system: mouse liver microsomes (cytochrome P450, harmaline O-demethylation); experiment: Harmaline O-demethylation to harmalol in mouse liver microsomes; type: in vitro ADME
[10] = system: human recombinant CYP3A4; conditions: ref Bui et al., 2008; cited from earlier work
[11] = system: high voltage calcium channels; conditions: at 100 µM; ref Huang et al., 2004; Li et al., 2005; cited from earlier work
[12] = ref Ertel and Clozel, 1997; cited from earlier work
[13] = system: cytochrome P450 (harmaline O-demethylation to harmalol); experiment: Harmaline O-demethylation to harmalol in mouse liver microsomes; type: in vitro ADME; conditions: mouse, mouse liver microsomes, pH 7.5, probe harmaline (10 µM)
[14] = system: blood pressure; conditions: ref Dogrul et al., 2003; cited from earlier work
[15] = 12.5 mg/kg i.p., 20–60 min post-drug
[16] = 12.5 mg/kg i.p., 60–100 min post-drug

## CC(C)[C@H]1c2ccc(F)cc2CC[C@@]1(CCN(C)CCCc1nc2ccccc2[nH]1)OC(=O)C1CC1.Cl.Cl [NNC 55-0396, (1S,2S)-2-(2-(N-[(3-benzimidazol-2-yl)propyl]-N-methylamino)ethyl)-6-fluoro-1,2,3,4-tetrahydro-1-isopropyl-2-naphtyl cyclopropanecarboxylate dihydrochloride]
[1]; [15]
  tremor generation reduced compared to the vehicle group: 48.5 ± 12.4%
[1]; [16]
  tremor generation reduced compared to the vehicle group: 48.9 ± 13.6%
[1]; 20 mg/kg i.p., 20–60 min post-drug
  tremor generation reduced compared to the vehicle group: 73.6 ± 20.1%
[1]; 20 mg/kg i.p., 60–100 min post-drug
  tremor generation reduced compared to the vehicle group: 85.1 ± 29.1%
[2]
  anti-seizure efficacy: anti-seizure efficacy
[3]; mouse, in vivo, ip
  dose at which 3/6 failed the horizontal wire test: 300 mg/kg
  maximal dose at which 6/6 mice passed the horizontal wire test: 200 mg/kg
[4]; drug 20 mg/kg i.p. then harmaline 20 mg/kg s.c.
  appearance (sedation) of drug/harmaline mice: did not appear sedated
[4]; mouse, in vivo
  retention on the inverted grid compared with vehicle/harmaline mice: better than vehicle/harmaline mice
[5]
  gross observations in open fields: sedation or ataxia: did not reveal sedation or ataxia
[6]
  tremor reduction compared to baseline: 49.2%
[6]; 40 mg/kg i.p., individual α1-null mouse, retest 30 min later
  effect on the tremor motion power peak: suppressed the tremor motion power peak
[7]
  pKi: 6.15
  Ki for testosterone 6-β-hydroxylation relative to mibefradil: over five-fold higher
[8]
  Ki for human CYP2D6 relative to mibefradil: one-fourth that of mibefradil
[9]
  pKi: 6.02
  Ki for harmaline O-demethylation relative to mibefradil: approximately three-fold higher
[9]; drug 100 nM, 10 µM harmaline, mouse liver microsomes
  O-demethylation of harmaline, percentage of normal (mean ± S.D.): 103.7 ± 12.8%
[9]; drug 10 µM, 10 µM harmaline, mouse liver microsomes
  O-demethylation of harmaline, percent of normal (mean ± S.D.): 46.6 ± 5.3%
[10]
  fold higher Ki than mibefradil: 9 fold
[11]
  effect against high voltage calcium channels: no effect

## COc1ccc2c3c([nH]c2c1)C(C)=NCC3 [harmaline]
[4]; vehicle-pre-treated mice, harmaline 20 mg/kg s.c., test 30 min later
  retention time on the wire grid compared with vehicle/vehicle controls: reduced retention times on the wire grid

## COCC(=O)O[C@]1(CCN(C)CCCc2nc3ccccc3[nH]2)CCc2cc(F)ccc2[C@@H]1C(C)C [mibefradil]
[1]; [15]
  tremor generation reduced compared to the vehicle group: 23.1 ± 3.9%
[1]; [16]
  tremor generation reduced compared to the vehicle group: 20.8 ± 11.5%
[12]
  crossing of the blood–brain-barrier: does not cross the blood–brain-barrier
[3]; i.p., tested at 10-min intervals for 1.5 h
  maximal dose at which 6/6 mice passed the horizontal wire test: 20 mg/kg
[3]; mouse, in vivo, ip, 1.5 h
  dose at which 3/6 failed the horizontal wire test: 30 mg/kg
[4]; mouse, in vivo
  appearance (sedation) of drug/harmaline mice: appeared sedated
  retention on the inverted grid compared with vehicle/harmaline mice: worse retention
[6]
  tremor reduction compared to baseline: no effect on tremor
[13]
  Ki at 20 min: 0.29 µM
[9]; mouse liver microsomes
  Ki for harmaline O-demethylation relative to NNC 55-0396: less than a third that of NNC 55-0396
[14]
  dose reported to produce severe hypotension: 30 mg/kg
